Among all 11,000 compounds or so, about 510 (4.6%) were called active. The sample as a whole holds a higher share of actives than the screen did. Unmarked numbers belong to inactive results.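 The calls were made as follows: active = inhibition of at least 40% at 10 µM in either of the two replicates; inactive = the rest.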
Each molecule was assayed on intestinal alkaline phosphatase [Mus musculus] (assay: mouse intestinal phosphatase enzyme inhibition – biochemical, luminescence, single concentration, confirmation (AID 434971;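 also: plate controls were DMSO wells with enzyme for no effect and buffer wells lacking enzyme for full effect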)). Details: purified mouse IAP, CDP-Star luminescence, 30 min; at 10 µM; stronger effect = higher value.
Procedure, shortened: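 Reagent: CDP-Star. System: mouse IAP enzyme. Incubation: 30 min, room temperature. Dosing: test compound delivered in DMSO. Signal: luminescence. Medium: DEA buffer, ZnCl2, MgCl2. Benchmarks: enzyme-free wells as negative control.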

Structure (SMILES) | inhibition
COc1ccc(N2C(=O)/C(=C/c3ccco3)C(=O)NC2=S)cc1 | 43.2% (active)
O=C1NC(=O)N(Cc2ccco2)C(=O)/C1=C\c1cccn1CCOc1ccccc1 | 50.6% (active)
Cc1cc(C)cc(NC(=S)NC2CC3CCCC(C2)N3Cc2cccs2)c1 (centres undefined) | -150%
O=C1NC(=O)N(Cc2ccco2)C(=O)/C1=C\c1ccc(-c2ccc(F)cc2)o1 | 83.5% (active)
